According to ChEMBL document CHEMBL3525963, “Tissue distribution and elimination of [14C]apixaban in rats” (Drug Metab Dispos, 2011):

Experiments:
Set-up in all cases: dose 5 mg/kg, dosed compound name [14C]-apixaban, route oral
Settings in all cases: in vivo
Heart [1] = experiment: Biodistribution in male Sprague-Dawley rat heart at 5 mg/kg, po administered as single dose measured after 0.5 hrs; type: ADME, organism-based
How it was run: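 [¹⁴C]Apixaban given by oral gavage at 5 mg/kg (100 μCi/kg) in 0.5% Tween 80 in Labrafil (1.0 mg/mL dosing solution) to rats fasted overnight through 4 h post-dose. One rat per time point; carcass frozen in hexane/dry ice. Quantitative whole-body autoradiography used 40 µm sagittal sections and a phosphor imaging plate calibrated with [¹⁴C]glucose standards (0.001–6.5 μCi/g). Read-out in µg eq apixaban/g; LLOQ 0.037 μg eq/g.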

Thymus [2] = experiment: Biodistribution in male Sprague-Dawley rat thymus at 5 mg/kg, po administered as single dose measured after 72 hrs; type: ADME, organism-based
How it was run: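 Fasted male SD rats (225-252 g) each received one oral gavage dose of [14C]apixaban, 5 mg/kg (100 μCi/kg), in 0.5% Tween 80/Labrafil vehicle. One rat was killed per time point, from 0.5 to 168 h. Frozen carcasses were cut into 40 µm sagittal whole-body sections and read by QWBA phosphor imaging against [14C]glucose calibrants. Results are in µg apixaban eq/g; BLQ <0.037 µg eq/g.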

Thymus [3] = experiment: Biodistribution in male Sprague-Dawley rat thymus at 5 mg/kg, po administered as single dose measured after 8 hrs; type: ADME, organism-based
Brain [4] = experiment: Biodistribution in female Sprague-Dawley rat brain at 5 mg/kg, po administered as single dose measured after 8 hrs; type: ADME, organism-based
How it was run: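 [14C]Apixaban (1.0 mg/mL, 20 μCi/mL in 0.5% Tween 80 in Labrafil) given as a single oral gavage of 5 mg/kg (100 μCi/kg) to fasted female SD rats, one rat per time point. Carcasses were frozen in hexane/dry ice and cut into 40 µm sagittal sections for QWBA against [14C]glucose standards. Brain radioactivity is reported as µg eq/g, with LLOQ 0.037 µg eq/g.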

Brain [5] = experiment: Biodistribution in male Sprague-Dawley rat brain at 5 mg/kg, po administered as single dose measured after 72 hrs; type: ADME, organism-based
Rattus norvegicus [6] = experiment: Biodistribution in male Sprague-Dawley rat brown fat at 5 mg/kg, po administered as single dose measured after 1 hr; type: ADME, organism-based, Brown adipose tissue
How it was run: (§1)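 Fasted male rats, 225-252 g, received [14C]apixaban by single oral gavage at 100 μCi/kg in 0.5% Tween 80/Labrafil. One rat was killed per time point and the carcass frozen. Tissue radioactivity was quantified by QWBA (40 µm sagittal sections, phosphor plate, [14C]glucose calibration) as µg eq apixaban/g, with LLOQ 0.037 μg eq/g.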

Rattus norvegicus [7] = experiment: Biodistribution in male Sprague-Dawley rat brown fat at 5 mg/kg, po administered as single dose measured after 4 hrs; type: ADME, organism-based, Brown adipose tissue; how it was run: as §1
Rattus norvegicus [8] = experiment: Biodistribution in fetal blood of pregnant Sprague-Dawley rat at 5 mg/kg, po administered as single dose measured after 8 hrs; type: ADME, organism-based
How it was run: (§2)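 Pregnant rats, 270-319 g and fasted overnight, received [14C]apixaban by oral gavage at 100 μCi/kg in 0.5% Tween 80/Labrafil. One dam per time point was euthanized and frozen in hexane/dry ice. Fetal tissue radioactivity was measured by QWBA on 40 µm sagittal sections calibrated with [14C]glucose standards. Values are in µg eq/g, with LLOQ 0.037 μg eq/g.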

Rattus norvegicus [9] = experiment: Biodistribution in fetal brain of pregnant Sprague-Dawley rat at 5 mg/kg, po administered as single dose measured after 8 hrs; type: ADME, organism-based
How it was run: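 Pregnant SD rats received a single oral gavage of [14C]apixaban at 5 mg/kg (100 μCi/kg; 1.0 mg/mL, 20 μCi/mL in 0.5% Tween 80/Labrafil) after fasting, one dam per time point. Frozen carcasses were cut into 40 µm sagittal sections and read by phosphor-imaging QWBA against [14C]glucose standards. Fetal tissue radioactivity is reported as µg eq/g, with LLOQ 0.037 µg eq/g.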

Adrenal gland = experiment: Biodistribution in pregnant Sprague-Dawley rat adrenal gland at 5 mg/kg, po administered as single dose measured after 24 hrs; type: ADME, organism-based
How it was run: (§3)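 Fasted pregnant SD rats (n=6, 270-319 g) each received one oral gavage dose of [14C]apixaban, 5 mg/kg (100 μCi/kg), in 0.5% Tween 80/Labrafil. One rat was killed at each of 0.5, 1, 4, 8, 24 and 48 h. Carcasses were frozen in hexane/dry ice, cut into 40 µm sagittal sections, exposed to phosphor plates and quantified against [14C]glucose standards as µg eq/g. LLOQ was 0.037 µg eq/g.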

Heart [10] = experiment: Biodistribution in pregnant Sprague-Dawley rat heart at 5 mg/kg, po administered as single dose measured after 24 hrs; type: ADME, organism-based; how it was run: as §3
Spleen [11] = experiment: Biodistribution in pregnant Sprague-Dawley rat spleen at 5 mg/kg, po administered as single dose measured after 24 hrs; type: ADME, organism-based
[12] = Drug level in lactating Sprague-Dawley rat milk at 5 mg/kg, po administered as single dose after 12 hrs; type: ADME, organism-based
Liver = experiment: Biodistribution in pregnant Sprague-Dawley rat liver at 5 mg/kg, po administered as single dose measured after 48 hrs; type: ADME, organism-based; how it was run: as §3
Rattus norvegicus [13] = experiment: Biodistribution in pregnant Sprague-Dawley rat placenta at 5 mg/kg, po administered as single dose measured after 48 hrs; type: ADME, organism-based
How it was run: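 Pregnant SD rats (270-319 g) were fasted overnight and given one oral gavage of 5 mg/kg (100 μCi/kg) in 0.5% Tween 80 in Labrafil. One rat was euthanized per time point (0.5, 1, 4, 8, 24, 48 h) and the carcass frozen. 40 µm sagittal sections were phosphor-imaged against [14C]glucose standards and results reported as µg eq/g; LLOQ 0.037 µg eq/g.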

[14] = Cmax in lactating Sprague-Dawley rat milk at 5 mg/kg, po administered as single dose; type: ADME, organism-based
How it was run: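 Lactating SD rats received a single oral gavage of 5 mg/kg (108 μCi/kg) in 0.5% Tween 80/Labrafil. Three rats were sampled per time point at 0.5-24 h. Oxytocin was given sc 15 min before milking under anesthesia. Milk, blood and plasma were counted in duplicate by liquid scintillation for 10 min and expressed as apixaban equivalents.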

Rattus norvegicus [15] = experiment: Biodistribution in female Sprague-Dawley rat pituitary gland at 5 mg/kg, po administered as single dose measured after 1 hr; type: ADME, organism-based
How it was run: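 [14C]apixaban (20 μCi/mL in dosing solution) in 0.5% Tween 80 in Labrafil given by oral gavage to fasted female rats, 206-213 g, at 100 μCi/kg. One rat per time point was euthanized and snap-frozen. Sagittal 40 µm whole-body sections were read by QWBA phosphor imaging against [14C]glucose standards. Results are in µg eq apixaban/g, with LLOQ 0.037 μg eq/g.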

Brain [16] = experiment: Biodistribution in pregnant Sprague-Dawley rat brain at 5 mg/kg, po administered as single dose measured after 0.5 hrs; type: ADME, organism-based
Rattus norvegicus [17] = experiment: Biodistribution in pregnant Sprague-Dawley rat pituitary gland at 5 mg/kg, po administered as single dose measured after 0.5 hrs; type: ADME, organism-based
Rattus norvegicus [18] = experiment: Biodistribution in pregnant Sprague-Dawley rat salivary gland at 5 mg/kg, po administered as single dose measured after 0.5 hrs; type: ADME, organism-based
Rattus norvegicus [19] = experiment: Biodistribution in fetal liver of pregnant Sprague-Dawley rat at 5 mg/kg, po administered as single dose measured after 0.5 hrs; type: ADME, organism-based; how it was run: as §2
Spleen [20] = experiment: Biodistribution in pregnant Sprague-Dawley rat spleen at 5 mg/kg, po administered as single dose measured after 1 hr; type: ADME, organism-based

- Radiolabel recovery (Heart [1]): 0.33 ugequiv/g
- Radiolabel recovery (Thymus [2]): Not detected assumed BLQ
- Radiolabel recovery (Thymus [3]): 0.06 ugequiv/g
- Radiolabel recovery (Brain [4]): < 0.037 ugequiv/g
- Radiolabel recovery (Brain [5]): < 0.037 ugequiv/g
- Radiolabel recovery (Rattus norvegicus [6]): 0.94 ugequiv/g
- Radiolabel recovery (Rattus norvegicus [7]): 0.53 ugequiv/g
- Radiolabel recovery (Rattus norvegicus [8]): 0.07 ugequiv/g
- Radiolabel recovery (Rattus norvegicus [9]): < 0.037 ugequiv/g
- Radiolabel recovery (Heart [10]): Not detected assumed BLQ
- Radiolabel recovery (Spleen [11]): < 0.037 ugequiv/g
- Radiolabel recovery [12]: 3.61 µg/mL
- Radiolabel recovery (Liver): Not detected assumed BLQ
- Radiolabel recovery (Rattus norvegicus [13]): Not detected assumed BLQ
- Cmax [14]: 8920 ngequiv/g
- Radiolabel recovery (Rattus norvegicus [15]): 0.42 ugequiv/g
- Radiolabel recovery (Brain [16]): 0.05 ugequiv/g
- Radiolabel recovery (Rattus norvegicus [17]): 0.72 ugequiv/g
- Radiolabel recovery (Rattus norvegicus [18]): 0.73 ugequiv/g
- Radiolabel recovery (Rattus norvegicus [19]): 0.16 ugequiv/g
- Radiolabel recovery (Spleen [20]): 0.51 ugequiv/g
SMILES: COc1ccc(-n2nc(C(N)=O)c3c2C(=O)N(c2ccc(N4CCCC[14C]4=O)cc2)CC3)cc1
- Radiolabel recovery (Adrenal gland): Not sampled as not visualised in autoradiograph
